TRPC4 block = inhibitors of mouse TRPC4 channel. Q9QUQ5. HEK293 TRPC4beta/mu-opioid, DAMGO-evoked Fluo4 calcium flux; hits give low values. B-score at 10 µM. actives 0.39% (n = 300,000). AID 2247;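 active means B-score over 3 SD under the library average, no early fluorescence shift, positive overall ratio signal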
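Assay system: HEK293 cells with stable TRPC4beta plus mu-opioid receptor expression. Dosing: single dose. Measured by: Fluo4 Ca2+ flux fluorescence. Also added: DAMGO in two steps, submaximal then maximal. Read-out: B score from integrated Fluo4 fluorescence ratio.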
TRPC6 inh = inhibitors of mouse TRPC6 channel | B-score at 10 µM | AID 2553 | Q61143 | actives 1.1% (n = 310,000) | HEK293-TRPC6, membrane potential dye, ACh-evoked depolarization; hits give low values;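 active means B-score under library mean minus 3 SD, initial fluorescence not abnormally high, positive integrated signal ratio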;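 further: B-score derived from integrated fluorescence ratio over the kinetic read; more negative B-score means stronger inhibition of depolarization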
Target sequence (Q61143 whole entry, looked up): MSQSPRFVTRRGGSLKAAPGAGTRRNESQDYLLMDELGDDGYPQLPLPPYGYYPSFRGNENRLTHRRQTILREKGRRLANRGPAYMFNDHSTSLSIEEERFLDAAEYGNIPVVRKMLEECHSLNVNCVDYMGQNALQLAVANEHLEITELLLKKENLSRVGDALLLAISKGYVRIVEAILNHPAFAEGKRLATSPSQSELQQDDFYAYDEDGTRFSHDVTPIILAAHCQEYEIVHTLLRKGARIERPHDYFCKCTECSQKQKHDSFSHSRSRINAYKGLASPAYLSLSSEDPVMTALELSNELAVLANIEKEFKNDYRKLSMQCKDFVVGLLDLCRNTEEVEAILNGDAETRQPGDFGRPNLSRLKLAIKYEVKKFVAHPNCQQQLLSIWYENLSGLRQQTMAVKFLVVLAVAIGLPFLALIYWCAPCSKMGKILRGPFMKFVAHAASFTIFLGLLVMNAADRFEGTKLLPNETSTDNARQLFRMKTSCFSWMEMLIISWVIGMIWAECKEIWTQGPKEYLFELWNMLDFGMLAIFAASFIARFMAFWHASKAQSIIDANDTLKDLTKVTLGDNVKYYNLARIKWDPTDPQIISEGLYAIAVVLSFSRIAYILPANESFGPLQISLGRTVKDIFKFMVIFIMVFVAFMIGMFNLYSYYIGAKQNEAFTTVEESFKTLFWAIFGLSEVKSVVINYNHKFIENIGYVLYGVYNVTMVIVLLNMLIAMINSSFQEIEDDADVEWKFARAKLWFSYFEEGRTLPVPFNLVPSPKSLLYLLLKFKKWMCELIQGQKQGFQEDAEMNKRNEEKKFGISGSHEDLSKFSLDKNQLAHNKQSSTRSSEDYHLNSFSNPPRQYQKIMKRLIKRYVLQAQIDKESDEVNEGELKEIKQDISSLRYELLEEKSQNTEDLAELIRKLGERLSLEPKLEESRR
TRPC4 agonist = activators of mouse TRPC4 channel. Q9QUQ5. HEK293 TRPC4beta/mu-opioid, Fluo4 calcium fluorescence; hits give high values. B-score at 10 µM. actives 0.49% (n = 310,000);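 active means B-score above 5 SD of library B-scores, and initial fluorescence ratio not above library mean plus 5 SD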;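 further: positive B-score marks a calcium rise read as TRPC4 activation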
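Assay system – TRPC4beta and mu-opioid receptor HEK293 stable cells · Measured by – Fluo4 fluorescence, kinetic · Schedule – dye loading 45 min room temperature, 110 s kinetic read · Read-out – B-scored integrated calcium fluorescence ratio · Controls – buffer and maximal DAMGO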
TRPC6 act = activates the mouse TRPC6 cation channel | Q61143 | B-score at 10 µM | AID 2550 | actives 0.13% (n = 310,000) | HEK293-TRPC6 membrane potential dye fluorescence; hits give high values;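 active means B-score of the integrated fluorescence ratio above library mean plus 3 SD, and starting fluorescence ratio within library mean plus 5 SD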;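 further: higher score means more depolarization so channel activation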
TRPC4 PAM = TRPC4 (mouse) allosteric potentiation. HEK293 TRPC4beta/mu-opioid, DAMGO EC20, Fluo-4 Ca2+ flux; hits give high values. AID 2227. actives 0.42% (n = 310,000). B-score at 10 µM;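 active means B-score of calcium response area above 5 SD of library B-scores, with initial fluorescence ratio within 5 SD of library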
TRPC4 sel inh 2 = second selectivity test of TRPC6 inhibitors: effect on mouse TRPC4. shares compounds with TRPC6 inh. HEK293 TRPC4/MOR, membrane potential dye fluorescence; channel activated by saturating DAMGO dose. inhibition, % at 10 µM. actives 42% (n = 920). AID 2776;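 active means compounds whose fluorescence signal differed from control wells by over 3 SD, either direction, in both duplicate plates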
TRPC4 spec = tests whether TRPC6 inhibitors also affect mouse TRPC4; shares compounds with TRPC6 inh; HEK293 TRPC4/mu-opioid, membrane potential fluorescence; activity change, negative = inhibition, % at 10 µM; actives 61% (n = 920); AID 2777;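 active means rise or fall in signal beyond 3 SD of buffer-only wells in both replicate plates, either sign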;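 further: integrated kinetic ratio of fluorescence range over baseline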
HEK293 MPD ctr 2-1 = second check of TRPC6 inhibitor effects in parental HEK293 cells. shares compounds with TRPC6 inh. parental HEK293 membrane potential dye fluorescence; maximal acetylcholine challenge after compound addition. signal change vs control, % at 10 µM. actives 31% (n = 920). AID 2779;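 active means membrane potential signal moving either way by over 3 SD of the maximum-effect control, in both duplicate plates, meaning non-specific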
HEK293 MPD ctr-1 = counter-screen for TRPC6 inhibitors: effect in parental HEK293 cells; shares compounds with TRPC6 inh; parental HEK293 membrane potential dye fluorescence; membrane potential signal change, % at 10 µM; actives 60% (n = 920); AID 2780;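 active means membrane potential signal shifting up or down by more than 3 SD of buffer-only wells, on both duplicate plates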
HEK293 MPD ctr-2 = checks TRPC6 modulator effects in parental HEK293 cells; shares compounds with TRPC6 inh; membrane potential dye fluorescence; membrane potential signal change, % at 10 µM; actives 51% (n = 2,400); AID 488924;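 active means membrane potential signal moves up or down beyond 5 SD from buffer-only wells, on both duplicate plates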
HEK293 MPD ctr 2-2 = second check of TRPC6 modulator effects in parental HEK293 cells; shares compounds with TRPC6 inh; membrane potential dye fluorescence; after compound, maximal acetylcholine stimulation; inhibition, % at 10 µM; actives 14% (n = 2,400); AID 488926;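 active means membrane potential signal drops by more than 5 SD from the mean control signal, in both duplicate plates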
TRPC4 ctr mod = selectivity of TRPC6 modulators against mouse TRPC4. shares compounds with TRPC6 inh. percent change from control (negative = decrease, positive = increase), % at 10 µM. actives 69% (n = 2,400). AID 488927. HEK293 TRPC4/mu-opioid, membrane potential fluorescence;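 active means membrane potential signal moved up or down beyond 5 SD of buffer control wells, in both duplicate plates, actives on both sides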
TRPC4 ctr inh 2 = mouse TRPC4 off-target activity of TRPC6 modulators, second screen; shares compounds with TRPC6 inh; HEK293 TRPC4/mu-opioid, membrane potential dye fluorescence; stimulated with maximal-effect DAMGO; inhibition, % at 10 µM; actives 55% (n = 2,400);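 active means drop in membrane potential signal beyond 5 SD of the control wells in both duplicate plates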;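 further: TRPC4 counter screen for TRPC6 hits run under conditions tuned for TRPC6 not TRPC4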
TRPC6 inh conf = mouse TRPC6 inhibitor confirmation; actives 43% (n = 3,300); inhibition, % at 10 µM; HEK293-TRPC6, membrane potential dye, ACh-evoked depolarization; shares compounds with TRPC6 inh;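 active means fluorescence ratio falls more than 5 SD below the full-stimulation control mean, in both duplicate runs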;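 further: integrated fluorescence ratio of peak minus minimum over baseline after agonist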
TRPC6 act confirm = mouse TRPC6 activator confirmation; shares compounds with TRPC6 inh; HEK293-TRPC6 membrane potential dye fluorescence, FDSS; activation, % at 10 µM; actives 11% (n = 2,800); AID 488961;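 active means ratio signal rise beyond 5 SD above unstimulated control wells' mean, seen in both duplicate runs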
Each line names hits and unclear results; the compound was inactive in the other large screens (follow-up assays come after a bar, where shown). Sampled rows, rich in hits. Any-hit rate of the full collection: about 2.3%.

CCN1CCN(c2nc3c(c(=O)[nH]c(=O)n3C)n2CCCc2ccccc2)CC1	none
CC(C)(C)C1CCc2c(sc3ncn(N)c(=N)c23)C1 (configuration not stated)	TRPC6 inh -6.5 | HEK293 MPD ctr-2 inactive | HEK293 MPD ctr 2-2 inactive | TRPC4 ctr mod -16% | TRPC4 ctr inh 2 67% | TRPC6 inh conf 46% | TRPC6 act confirm inactive
C/C(=N\Nc1nc2ccccc2[nH]1)c1ccc2c(c1)OCCO2	TRPC6 inh -7.24 | TRPC4 sel inh 2 41.0% | TRPC4 spec -23.8% | HEK293 MPD ctr 2-1 inactive | HEK293 MPD ctr-1 -263.0% | TRPC6 inh conf 67.0% | TRPC6 act confirm inactive
COC(=O)c1c(-c2c(Cl)cccc2Cl)noc1C(=O)NNC(=O)N(C)C	none
CCC[N+](CC#Cc1ccccc1)(CCC)CC(=O)c1ccc(Cl)cc1	TRPC6 inh -5.74 | HEK293 MPD ctr-2 332.0% | HEK293 MPD ctr 2-2 inactive | TRPC4 ctr mod 77.0% | TRPC4 ctr inh 2 52.5% | TRPC6 inh conf 67.5%
OC(C#CCN1CCCC1)(c1ccccc1)c1cccc(F)c1 (configuration not stated)	TRPC6 inh -5.48 | HEK293 MPD ctr-2 inactive | HEK293 MPD ctr 2-2 123.0% | TRPC4 ctr mod 14.0% | TRPC4 ctr inh 2 32.0% | TRPC6 inh conf 96.0%
COc1ccc(C(=O)NCCCc2nc3ccccc3n2Cc2ccccc2C)cc1OC	none
N#CC(c1ccc(F)cc1)c1ccc(C(=O)c2ccc(F)cc2)cc1 (configuration not stated)	TRPC6 inh -7.4 | TRPC4 sel inh 2 inactive | TRPC4 spec inactive | HEK293 MPD ctr 2-1 inactive | HEK293 MPD ctr-1 inactive | TRPC6 inh conf inactive | TRPC6 act confirm inactive
COc1ccc(N(CC(=O)NC2CCCCCC2)S(=O)(=O)c2ccccc2)cc1Cl	none
COc1ccc(Cc2n[nH]c(=S)n2C)cc1Br	none
CC(C)C(O)(C#CCN1CCCCC1)c1ccccc1 (configuration not stated)	TRPC6 inh -6.64 | TRPC4 sel inh 2 inactive | TRPC4 spec 4.9% | HEK293 MPD ctr 2-1 -61.0% | HEK293 MPD ctr-1 7.8% | TRPC6 inh conf 70.9%
CC(C(=O)NCc1ccc(F)cc1)n1ccc2cc(S(=O)(=O)N3CCCC3)ccc21 (configuration not stated)	none
CCCCn1c2ccc(F)cc2c2nnc(SCCN3CCOCC3)nc21	none
CCOC(=O)c1ccc(COc2ccc(C(C)C)cc2)o1	none
O=C1N/C(=N\S(=O)(=O)c2ccccc2)S/C1=C\c1cc([N+](=O)[O-])ccc1O	TRPC6 act 27 | HEK293 MPD ctr-2 249% | HEK293 MPD ctr 2-2 inactive | TRPC4 ctr mod 46% | TRPC4 ctr inh 2 inactive | TRPC6 inh conf inactive | TRPC6 act confirm 160%
Cc1c(Cl)cccc1Nc1nc(NCCO)c2ccccc2n1	TRPC6 inh -6.9 | TRPC4 sel inh 2 51.0% | TRPC4 spec inactive | HEK293 MPD ctr 2-1 inactive | HEK293 MPD ctr-1 inactive | TRPC6 inh conf inactive | TRPC6 act confirm inactive
COc1ccc(OC2CCN(S(=O)(=O)c3ccc(F)cc3)CC2)cc1	none
COc1ccc(Cl)cc1C(=O)CSc1nc(N)cc(N)n1	TRPC6 inh -8.5, TRPC6 act 13 | HEK293 MPD ctr-2 inactive | HEK293 MPD ctr 2-2 inactive | TRPC4 ctr mod inactive | TRPC4 ctr inh 2 inactive | TRPC6 inh conf 72% | TRPC6 act confirm 173%
COc1ccc(C(=O)N2CCCC(O)C2)cc1OC1CCN(C(C)C)CC1 (configuration not stated)	none
COc1ccc(C(=O)CN2C(=O)NC3(CCCCCC3)C2=O)cc1	none
COC(=O)c1ccc(Nc2cc(C)nc3ccc(C)cc23)cc1	TRPC6 inh -7.2 | TRPC4 sel inh 2 inactive | TRPC4 spec -22% | HEK293 MPD ctr 2-1 inactive | HEK293 MPD ctr-1 -299% | TRPC6 inh conf inactive | TRPC6 act confirm inactive
Cc1c(CN(C)C)c2c(n1C)C(=O)c1ccc(Br)cc1-2	TRPC6 inh -11 | HEK293 MPD ctr-2 -178% | HEK293 MPD ctr 2-2 67% | TRPC4 ctr mod -32% | TRPC4 ctr inh 2 59% | TRPC6 inh conf 66% | TRPC6 act confirm inactive
CCOC(=O)c1c(CN2CCN(C)CC2)n(-c2ccccc2)c2cc(Br)c(O)cc12	none
Cc1ccc(OS(=O)(=O)c2c(C)nn(C)c2Cl)c(C)c1	TRPC6 inh -6.5 | HEK293 MPD ctr-2 inactive | HEK293 MPD ctr 2-2 inactive | TRPC4 ctr mod inactive | TRPC4 ctr inh 2 inactive | TRPC6 inh conf 72% | TRPC6 act confirm inactive
CCN1CCN(CC(=O)Nc2ccc(N(C)C)cc2)CC1	none
Cc1cc(NCCO)c2ccccc2n1	none
Cc1cc(C)c(C)c(S(=O)(=O)NCC(=O)NCC2CCCCC2)c1C	none
CCOC(=O)C1(Cc2ccccc2)CCN(Cc2csc(C(C)=O)c2)CC1	none
Cc1ccc(S(=O)(=O)/N=C2/NC(=O)/C(=C\c3cc(Br)cc(Br)c3O)S2)cc1	TRPC4 agonist 64, TRPC6 act 71, TRPC4 PAM 34 | HEK293 MPD ctr-2 active | HEK293 MPD ctr 2-2 inactive | TRPC4 ctr mod 198% | TRPC4 ctr inh 2 inactive | TRPC6 inh conf inactive | TRPC6 act confirm 402%
N#Cc1ccc(-c2cn(-c3ccccc3)c3[n+]2CCCS3)cc1	TRPC6 inh -6 | HEK293 MPD ctr-2 -214% | HEK293 MPD ctr 2-2 inactive | TRPC4 ctr mod -35% | TRPC4 ctr inh 2 38% | TRPC6 inh conf inactive | TRPC6 act confirm inactive
Cc1cc(=O)oc2c(C)c(OCC(=O)NCCCN3CCCC3=O)ccc12	TRPC6 inh -5.2 | HEK293 MPD ctr-2 -192% | HEK293 MPD ctr 2-2 inactive | TRPC4 ctr mod -28% | TRPC4 ctr inh 2 inactive | TRPC6 inh conf inactive | TRPC6 act confirm inactive
CC(C)N(C(=O)CSc1nnc(-c2cc3ccccc3cc2O)n1Cc1ccco1)C(C)C	none

Screening results as filed in PubChem.
